Source: ChEMBL document CHEMBL5724801, “EUbOPEN Chemogenomics Library - Multiplex” (2024)
Values joined by “and” are separate entries in the source; they are usually repeats but may differ in a detail not shown here. Equal values may be shown once.

What was measured:
[1] = tested on: HEK-293T; experiment: Multiplex assay against HEK293T; assay type: toxicity, cell-based; conditions: human
In short: (§1)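 Cells were classed with CellPathfinder machine-learning gating, first as Hoechst high-intensity objects or normal cells, then (normal cells) as healthy, pyknosed or fragmented nuclei, and finally (pyknosed cells) as mitotic or apoptotic. Staining of live cells at seeding used Hoechst33342, BioTracker Green Microtubule Cytoskeleton Dye, MitoTracker Red and Annexin V Alexa Fluor 680, with imaging on a CQ1 microscope at 37°C and 5% CO2 after compound addition. Tubulin, mitochondrial-mass and membrane-permeability phenotypes are per cents of healthy-nucleus cells.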

[2] = tested on: U2OS; experiment: Multiplex assay against U2OS; assay type: toxicity, cell-based; conditions: human; in short: as §1
[3] = 24 h, 10 µM, compound concentration 10 uM
[4] = 48 h, 1 µM, compound concentration 1 uM
[5] = 48 h, 10 µM, compound concentration 10 uM
[6] = 12 h, 1 µM, compound concentration 1 uM
[7] = 12 h, 10 µM, compound concentration 10 uM
[8] = 24 h, 1 µM, compound concentration 1 uM

## Nc1nc(-c2ccco2)c2cnn(Cc3ccccc3F)c2n1
[1]; [3]
  Population Apoptotic (%): 38% and 35%
  Population Fragmented Nuclei (%): 11%
  Population Healthy Nuclei (%): 67%
  Population Hoechst High Intensity Objects (%): 6% and 10%
  Population Membrane Permeable-Phenotype (%): 2% and 0%
  Population Mitochondria Different-Phenotype (%): 52% and 59%
  Population Mitotic Cells (%): 61% and 64%
  Population Normal (%): 93% and 89%
  Population Pyknosed Nuclei (%): 21%
  Population Tubulin-Different-Phenotype (%): 31% and 23%
  Total Cell Count: 334 and 328
[1]; [4]
  Population Apoptotic (%): 32% and 28%
  Population Fragmented Nuclei (%): 12% and 14%
  Population Healthy Nuclei (%): 75% and 78%
  Population Hoechst High Intensity Objects (%): 3% and 4%
  Population Membrane Permeable-Phenotype (%): 1%
  Population Mitochondria Different-Phenotype (%): 31% and 21%
  Population Mitotic Cells (%): 67% and 71%
  Population Normal (%): 96% and 95%
  Population Pyknosed Nuclei (%): 12% and 7%
  Population Tubulin-Different-Phenotype (%): 18% and 14%
  Total Cell Count: 641 and 769
[1]; [5]
  Population Apoptotic (%): 36% and 28%
  Population Fragmented Nuclei (%): 16% and 13%
  Population Healthy Nuclei (%): 73% and 74%
  Population Hoechst High Intensity Objects (%): 7%
  Population Membrane Permeable-Phenotype (%): 0%
  Population Mitochondria Different-Phenotype (%): 42% and 43%
  Population Mitotic Cells (%): 63% and 71%
  Population Normal (%): 92%
  Population Pyknosed Nuclei (%): 9% and 12%
  Population Tubulin-Different-Phenotype (%): 19% and 15%
  Total Cell Count: 412 and 398
[2]; [6]
  Population Apoptotic (%): 82% and 92%
  Population Fragmented Nuclei (%): 23%
  Population Healthy Nuclei (%): 68% and 64%
  Population Hoechst High Intensity Objects (%): 1% and 0%
  Population Membrane Permeable-Phenotype (%): 4% and 12%
  Population Mitochondria Different-Phenotype (%): 2% and 5%
  Population Mitotic Cells (%): 17% and 7%
  Population Normal (%): 98% and 99%
  Population Pyknosed Nuclei (%): 8% and 12%
  Population Tubulin-Different-Phenotype (%): 3% and 8%
  Total Cell Count: 280 and 109
[2]; [7]
  Population Apoptotic (%): 87% and 77%
  Population Fragmented Nuclei (%): 41% and 20%
  Population Healthy Nuclei (%): 45% and 72%
  Population Hoechst High Intensity Objects (%): 5% and 0%
  Population Membrane Permeable-Phenotype (%): 10% and 5%
  Population Mitochondria Different-Phenotype (%): 4% and 5%
  Population Mitotic Cells (%): 12% and 22%
  Population Normal (%): 94% and 99%
  Population Pyknosed Nuclei (%): 12% and 7%
  Population Tubulin-Different-Phenotype (%): 7% and 1%
  Total Cell Count: 197 and 125
[2]; [8]
  Population Apoptotic (%): 96% and 84%
  Population Fragmented Nuclei (%): 19% and 18%
  Population Healthy Nuclei (%): 70% and 71%
  Population Hoechst High Intensity Objects (%): 1% and 4%
  Population Membrane Permeable-Phenotype (%): 4% and 10%
  Population Mitochondria Different-Phenotype (%): 1% and 3%
  Population Normal (%): 98% and 95%
  Population Pyknosed Nuclei (%): 9% and 10%
  Population Tubulin-Different-Phenotype (%): 2% and 8%
  Total Cell Count: 332 and 127
[2]; [3]
  Population Apoptotic (%): 82% and 90%
  Population Fragmented Nuclei (%): 38% and 19%
  Population Healthy Nuclei (%): 53% and 73%
  Population Hoechst High Intensity Objects (%): 5% and 1%
  Population Membrane Permeable-Phenotype (%): 7% and 5%
  Population Mitochondria Different-Phenotype (%): 3% and 0%
  Population Mitotic Cells (%): 17% and 9%
  Population Normal (%): 94% and 98%
  Population Pyknosed Nuclei (%): 7%
  Population Tubulin-Different-Phenotype (%): 5% and 4%
  Total Cell Count: 230 and 157
[2]; [4]
  Population Apoptotic (%): 94% and 95%
  Population Fragmented Nuclei (%): 17% and 16%
  Population Healthy Nuclei (%): 74% and 67%
  Population Hoechst High Intensity Objects (%): 1% and 6%
  Population Membrane Permeable-Phenotype (%): 2% and 5%
  Population Mitochondria Different-Phenotype (%): 2% and 5%
  Population Mitotic Cells (%): 5% and 4%
  Population Normal (%): 98% and 93%
  Population Pyknosed Nuclei (%): 7% and 15%
  Population Tubulin-Different-Phenotype (%): 2% and 1%
[2]; [5]
  Population Apoptotic (%): 95% and 86%
  Population Fragmented Nuclei (%): 37% and 23%
  Population Healthy Nuclei (%): 51% and 69%
  Population Hoechst High Intensity Objects (%): 11% and 2%
  Population Membrane Permeable-Phenotype (%): 17% and 12%
  Population Mitochondria Different-Phenotype (%): 6%
  Population Mitotic Cells (%): 4% and 13%
  Population Normal (%): 88% and 97%
  Population Pyknosed Nuclei (%): 10% and 7%
  Population Tubulin-Different-Phenotype (%): 11% and 6%
  Total Cell Count: 252 and 196
